Compound activity: PubChem, Broad Institute
Wnt bcat act = activates Wnt/beta-catenin signaling in a reporter cell assay | activation, % at 9.35 µM | hit rate 1.2% among 300,000 | activator, plate reader | AID 743398; in the data active means activation above about 30%, passing the limit was not always enough
NSD2 HMT inh = inhibitors of human histone methyltransferase NSD2. O96028. NSD2 peptide methylation, AlphaScreen, 120 min. inhibition, % at 12.5 µM. hit rate 0.54% among 310,000. AID 743445; in the data active means inhibition above about 50%
CASP6 VEID inh = caspase-6 (human) enzyme inhibition; P55212; purified caspase-6, Z-VEID-R110 cleavage fluorescence; inhibition, % at 12.5 µM; hit rate 0.53% among 350,000;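 active means mean inhibition across replicates at least about 35%, with every replicate also reaching that limit, limit read from the data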
XiGFP reactiv = activators of X-chromosome reactivation in mouse fibroblasts. XiGFP mouse fibroblasts, % GFP-positive cells imaging, 3 d; cells co-treated with 5-aza-dC sensitizer; scaled so ellipticine positive control = 100%. activation, % at 7.58 µM. hit rate 0.055% among 360,000. AID 743238;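 active means mean normalized replicate activation at least 10% and every replicate at or above 10%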
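Assay system – SV40-immortalized XiGFP fibroblast cells, line 68-5-11 · Buffer or medium – DMEM supplemented with 5-aza-dC as sensitizing agent · Dosing – one concentration, pinned · Benchmarks – positive control ellipticine, 6 µM final · Times – 3 days compound exposure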
MITF act = increases MITF-driven TRPM1 promoter luciferase signal; SK-MEL-5 TRPM1-promoter luciferase, 24 h; % of positive control, neutral wells = 0; activation, % at 12.5 µM; hit rate 0.75% among 300,000; AID 588334;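 active means mean activation of at least 80% with every replicate also reaching 80%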
esBAF inh = inhibitors of esBAF chromatin remodeling in mouse ES cells; Bmi1-luciferase knock-in reporter, 24 h; 100% = twice the neutral-well signal; reporter increase, % at 12.5 µM; hit rate 2% among 350,000; in the data active means activation above about 40%;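 further: a rise in the Bmi1 reporter signal indicates esBAF inhibition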
Alpha artifact = counter-screen for NSD2 inhibitors: AlphaScreen artifacts | AlphaScreen artifact counterscreen, preloaded methylated H4 peptide | hit rate 9.4% among 1,500 | AC35, µM (series often up to 10 µM) | shares compounds with NSD2 HMT inh | AID 1053174; call rule not given here
Hits are given with their value; 0 = inactive; ? = inconclusive; - = not tested or not shown; + = active, no number. Compounds with a hit are over-represented: about 3% of the library has one in this group of screens.

SMILES	Wnt bcat act	NSD2 HMT inh	CASP6 VEID inh	XiGFP reactiv	MITF act	esBAF inh	Alpha artifact
COc1ccc(CCCc2n[nH]c(=S)n2C)cc1C	0	52	0	0	0	0	0
O=C(NNCc1ccccc1)c1ccccc1	0	0	0	0	0	0	-
CC12CC3(C)CC(C)(C1)CC(C(=O)NC1=NCCS1)(C2)C3	-	120.7	-	-	0	0	0
O=C(Nc1ccc(F)cc1)N1CCOCC1	-	0	-	-	0	-	-
O=C1C=C(c2c(O)ccc3ccccc23)c2ccccc2C1=O	0	112	0	0	0	0	0
COc1ccc2nc(NC(=O)c3ccco3)sc2c1	0	0	0	0	0	0	-
CC=Cc1ccc2n(c1=O)C[C@H]1[C@H](CO)[C@@H](C(=O)NC3CCC3)[C@@H]2N1Cc1ccccc1 (mixture of isomers)	-	-	0	0	-	0	-
COc1ccc(-c2nn(-c3ccccc3)cc2C(=O)Nc2ccc(C(=O)O)cc2)cc1	0	73.5	0	0	0	0	0
NC1=NC(=Nc2ccc(Cl)cc2)c2ccccc21	0	0	0	0	0	-	-
COc1ccccc1N(CC(=O)NCC1CCCO1)C(=O)CNS(=O)(=O)c1ccc(C)cc1 (configuration not stated)	-	68.6	-	-	0	0	0
CCN(CC)CCCN(Cc1cc2cc(OC)ccc2[nH]c1=O)C(=O)Nc1ccc(F)cc1	-	85.7	-	-	0	-	0
C/C(CC(=O)Nc1ccc2ccccc2c1)=N\NC(=O)c1ccc(O)c(O)c1	0	111	0	0	0	-	0
C[C@H]1CN([C@@H](C)CO)C(=O)Cc2cc(NC(=O)c3ccncc3)ccc2O[C@H]1CN(C)S(C)(=O)=O	-	-	0	0	-	0	-
CC(NC(=O)COC(=O)c1ccc([N+](=O)[O-])s1)c1ccccc1 (configuration not stated)	0	65.6	-	0	0	-	0
O=C(NCc1ccccn1)c1ccc2ccccc2n1	0	-	0	0	0	0	-
C[n+]1cccc2cccc([O-])c21	0	103.2	52.0	0	-	-	0
CC(=O)Nc1ccc2c(c1)C(=O)N(C)C[C@H](C)[C@@H](CN(C)S(C)(=O)=O)O2	-	-	-	0	-	-	-
CC(=O)Nc1ccc(SCCC2CCCCN2C)cc1 (configuration not stated)	0	88.0	0	0	0	0	0
C[C@@H]1CCCCO[C@@H](CN(C)S(=O)(=O)c2ccc(F)cc2)[C@@H](C)CN([C@@H](C)CO)C(=O)c2cc(NC(=O)c3ccccc3)ccc2O1	-	-	0	0	-	0	-
COc1ccc2c(c1)Cc1sc(NC(=O)c3cccs3)nc1-2	-	78	-	-	0	83	0
Cc1c([N+](=O)[O-])cc(N2C(=O)C=CC2=O)cc1[N+](=O)[O-]	-	55.1	0	-	0	0	0
Nc1nc(=S)c2ncn(C3OC(CO)C(O)C3O)c2[nH]1 (configuration not stated)	0	51.9	-	0	0	0	0
Cc1cc([N+](=O)[O-])cc2c1NC(=O)C2(O)N1CCOCC1 (configuration not stated)	0	59	0	0	0	-	0
COC(=O)CC1=NN(c2ccc(OC)cc2)C(=O)/C1=C\c1ccc(Cl)cc1	0	55.0	0	0	0	-	0
Cc1ccc(NC(=O)c2ccc3[nH]c(=O)c(=O)[nH]c3c2)nc1	0	0	0	0	0	0	-
SMILES	Wnt bcat act	NSD2 HMT inh	CASP6 VEID inh	XiGFP reactiv	MITF act	esBAF inh	Alpha artifact
CCc1nnc(NC(=O)CCS(=O)(=O)Cc2ccccc2)s1	0	0	0	0	0	0	-
CCCNC(=O)N1[C@H](CO)[C@@H](c2ccccc2-c2cccc(C)c2)[C@@H]1C#N	-	-	0	0	-	-	-
C=CCN(CC=C)C(=S)Nc1ccc2nsnc2c1	0	103.9	0	0	0	0	0
C[C@H]1CCCCO[C@@H](CN(C)C(=O)Nc2ccc3c(c2)OCO3)[C@@H](C)CN([C@@H](C)CO)C(=O)c2cc(NC(=O)NC3CCCCC3)ccc2O1	-	-	-	0	-	0	-
CC(C)CC(=O)N1CCC(O)(CS(=O)(=O)Cc2ccc(Cl)cc2)CC1	0	-	-	-	-	0	-
CCC(=O)N1[C@H](C(=O)Nc2ccccc2)[C@@H](CO)[C@@H]2Cn3c(ccc(C4=CCCC4)c3=O)[C@@H]21	-	-	0	0	-	0	-
CCN(CC)CCCNc1ccc2ncn3c4ccc(O)cc4c(=O)c1c23	0	64	0	0	0	-	0
O=C(Nc1nc2ccc(Cl)cc2s1)c1ccco1	?	0	-	-	0	-	-
CN(C)Cc1csc(NC(=O)Nc2cccc(Cl)c2)n1	0	74	0	0	-	0	0
O=C(C[C@H]1CC[C@H]2[C@@H](COC[C@H](O)CN2CCC(F)(F)F)O1)NCc1ccc(Oc2ccccc2)cc1	-	-	-	0	-	0	-
COCC(=O)Nc1ccc2c(c1)OC[C@H](C)N(C(=O)c1ccccc1)C[C@@H](C)[C@@H](OC)CN(C)C2=O	-	-	-	0	-	0	-
O=C(COC(=O)c1ccc([N+](=O)[O-])s1)NCCc1ccccc1	-	57.5	99.2	-	0	0	0
O=C(C[C@H]1C[C@@H]2c3cc(NS(=O)(=O)c4ccc(F)cc4)ccc3O[C@@H]2[C@H](CO)O1)NCc1cc(F)ccc1F	-	-	0	0	-	0	-
COc1cccc(CN(C)C(=O)c2cc(COc3c(F)cccc3F)on2)c1	0	99.1	0	0	0	0	0
CCCCn1nnc(NC(=O)c2ccco2)n1	-	122.8	-	-	0	0	0
CC(C)C#Cc1ccc2c(c1)O[C@@H](CN(C)C(=O)c1ccncc1)[C@@H](C)CN([C@@H](C)CO)S2(=O)=O	-	-	0	0	-	0	-
COc1ccc2c3c([nH]c2c1)[C@@H](CO)N(C(=O)NC(C)C)CC31CN(C(=O)C2CCCCC2)C1	-	-	-	0	-	-	-
COc1ccc(C(=O)C(OC(=O)c2ccc(C)c(NC(C)=O)c2)c2ccccc2)cc1 (configuration not stated)	0	50.3	-	-	-	-	0
O=C(N/N=C/c1cc([N+](=O)[O-])ccc1O)C1CC1	0	0	0	0	0	0	-
O=C(NCC1CC1(Cl)Cl)Nc1ccc(Cl)c(Cl)c1 (configuration not stated)	0	0	0	0	0	0	-
Cc1ccc(N(C(=O)c2csnn2)C(C(=O)NC(C)(C)C)c2ccncc2)cc1 (configuration not stated)	0	0	0	-	0	0	-
Cc1ccc(C(=O)Nc2ccc3nccnc3c2)cc1	-	0	-	-	0	-	-
O=C(/C=C/c1ccco1)NC(=S)Nc1ccc(C(=O)O)cc1	0	65.9	43.8	0	0	-	0
C(=C\c1ccc2ccccc2n1)/c1ccccc1	0	0	0	0	0	0	-
O=c1oc2cc(O)ccc2cc1-c1ccccc1	0	0	0	0	0	0	-
